Published values of several laboratories.
Each line is one published result; the experiments were not run side by side.
Target: Serine/threonine-protein kinase N2 (PKN2, Homo sapiens, UniProt Q16513)

The remaining binding of O=C(c1ccc(Nc2ncc(Cl)c(-c3cc4ccccc4s3)n2)cc1)N1CCC(N2CCCC2)CC1 is reported as 11% (binding; competition with immobilised ligand; 1 µM).
For COc1cnc(Nc2cccc(S(N)(=O)=O)c2)nc1N1CCN(c2ccccc2)C(=O)C1, the remaining binding was 100% (binding; competition with immobilised ligand; 1 µM).
CCN1CCN(Cc2ccc(C(=O)Nc3ccc(C)c(Oc4ccc5c(c4)CC(=O)N5)c3)cc2C(F)(F)F)CC1 has a remaining binding of 100% (binding; competition with immobilised ligand; 1 µM).
For F[C@@H]1CCN(c2nccc(-c3cnn4ncccc34)n2)C1, the remaining binding was 100% (binding; 1 µM).
For Cn1nc(C(=O)NCc2ccc(C(=O)O)cc2)cc1-c1ccc2[nH]ccc2c1, the remaining binding was 100% (cell-free assay; competition with immobilised ligand; 0.1 µM).
For CN(c1nccc(-c2cnn3ncccc23)n1)C1CC1, the remaining binding was 89% (binding; 1 µM).
With c1cncc(-c2cccc(Nc3nccc(NC4CCCCC4)n3)c2)c1 the remaining binding was 43% (binding; competition with immobilised ligand; 10 µM).
COc1cccc(CNC(=O)c2nc3scc(COCc4ccc(C(=O)O)cc4)c3c(=O)[nH]2)c1 has a remaining binding of 98% (cell-free assay; competition with immobilised ligand; 1 µM).
With N[C@H]1CCN(c2nccc(-c3cnn4ncccc34)n2)C1 the remaining binding was 71% (binding; 1 µM).
The remaining binding of O=C(c1ccc(Nc2ncc(Cl)c(-c3ccc(Cl)s3)n2)cc1)N1CCC(N2CCCC2)CC1 is reported as 56% (binding; competition with immobilised ligand; 1 µM).
O=C1NC(c2ccccn2)Sc2ccccc21 (stereo not shown) gave a remaining binding of 100% (cell-free assay; competition with immobilised ligand; 1 µM).
O=C(Nc1c[nH]nc1C(=O)NC1CCNCC1)c1cc(F)cc(F)c1 gave a remaining binding of 100% (binding; competition with immobilised ligand; 1 µM).
COc1ncc2cc3ccccc3nc2c1C#N gave a remaining binding of 80% (cell-free assay; competition with immobilised ligand; 5 µM).
With C[C@@H]1CN(c2cc(-c3nn(C)c4ccc(OC5(C)CC5)cc34)ncn2)C[C@H](C)O1 the remaining binding was 100% (cell-free assay; competition with immobilised ligand; 1 µM).
With C[C@H]1CCN(c2nccc(-c3cnn4ncccc34)n2)C1 the remaining binding was 95% (binding; 1 µM).
The remaining binding of CNC(=O)[C@@H]1CC[C@@H](n2c(-c3ccc4cnccc4c3)nc3ccc(C(=O)NCc4cccc(C(N)=O)c4)cc32)C1 is reported as 94% (binding; competition with immobilised ligand; 1 µM).
For C[C@H](c1ccc(F)cc1)N(Cc1cccc(C(=O)O)c1)C(=O)c1cnc2ccccc2c1, the remaining binding was 86% (cell-free assay; competition with immobilised ligand; 1 µM).
With CN(C)c1ncc(F)c(-c2cnn3ncccc23)n1 the remaining binding was 100% (binding; 1 µM).
With CN(C)C(=O)Cn1cc(-c2nc(C3(c4ccc(-c5cnc(N)nc5)cc4)CC3)no2)cn1 the remaining binding was 77% (cell-free assay; competition with immobilised ligand; 1 µM).
Cc1cnc(Nc2ccc(C(=O)N3CCC(N4CCCC4)CC3)cc2)nc1-c1cc2ccccc2s1 has a remaining binding of 21% (binding; competition with immobilised ligand; 1 µM).
For Cc1cnn2ncc(-c3ccnc(N(C)C)n3)c2c1, the remaining binding was 94% (binding; 1 µM).
Cc1nc(C2CCN(C(=O)c3ccc(OC(F)(F)F)cc3N)CC2)c2ncc(N3CCN(C)CC3)cc2n1 gave a remaining binding of 100% (cell-free assay; competition with immobilised ligand; 1 µM).
